{"source": "paper PMC4092037", "about": "(American journal of reproductive immunology (New York, N.Y. …, 2013)", "molecules": {"B1": {"name": "prochemerin: secreted as an inactive precursor, which is 143 amino acids long in human (protein, UniProt Q99969 21-163, looked up)", "pro-form": "ELTEAQRRGLQVALEEFHKHPPVQWAFQETSVESAVDTPFPAGIFVRLEFKLQQTSCRKRDWKKPECKVRPNGRKRKCLACIKLGSEDKVLGRLVHCPIETQVLREAEEHQETQCLRVQRAGEDPHSFYFPGQFAFSKALPRS", "modifications": "pro-form"}, "B2": {"name": "mChemerin: mouse recombinant chemerin purchased from R&D Systems (protein, UniProt Q9DD06 21-156, looked up)", "Retinoic acid receptor …": "EPELSETQRRSLQVALEEFHKHPPVQLAFQEIGVDRAEEVLFSAGTFVRLEFKLQQTNCPKKDWKKPECTIKPNGRRRKCLACIKMDPKGKILGRIVHCPILKQGPQDPQELQCIKIAQAGEDPHGYFLPGQFAFS"}}, "key": {"[1]": {"biological_target": "T1, human CMKLR1 (Homo sapiens, UniProt Q99788)", "T1 sequence (Q99788 1-373)": "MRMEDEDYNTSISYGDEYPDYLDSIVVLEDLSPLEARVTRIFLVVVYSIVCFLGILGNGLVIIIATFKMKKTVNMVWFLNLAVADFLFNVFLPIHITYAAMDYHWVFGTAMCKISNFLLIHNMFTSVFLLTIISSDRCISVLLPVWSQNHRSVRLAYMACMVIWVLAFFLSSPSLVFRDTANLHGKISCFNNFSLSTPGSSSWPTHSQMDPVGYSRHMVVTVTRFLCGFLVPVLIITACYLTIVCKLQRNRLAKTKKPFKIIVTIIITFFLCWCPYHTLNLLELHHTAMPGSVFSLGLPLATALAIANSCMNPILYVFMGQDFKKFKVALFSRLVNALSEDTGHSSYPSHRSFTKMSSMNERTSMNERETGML", "assay": "cAMP assay, huCMKLR1/HEK293", "format": "cell-based", "settings": "forskolin 10 μM, 30 min at 37°C"}, "[2]": {"tested_on": "WT/HEK293 cells", "assay": "cAMP assay, WT/HEK293", "format": "cell-based", "settings": "30 min at 37°C", "in_short": "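Wild-type HEK293 cells were plated at 5 × 10^5/well, cultured for 24 h and serum-starved for 4 h. Exposed for 30 min at 37°C to test compound, forskolin 10 μM, both together, or medium. Washed with cold PBS and lysed. Lysate cAMP was measured by kit and normalised to total protein (BCA); conditioned medium was also assayed. Mean ± S.E.M.; one-way ANOVA with SNK test.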"}, "[3]": {"biological_target": "T1, human CMKLR1", "assay": "In vitro transwell chemotaxis assay, huCMKLR1/L1.2", "format": "cell-based", "settings": "for chemotaxis: 4 h at 37°C, fluorescence 560/580 nm"}, "[4]": {"tested_on": "primary Leydig cells", "assay": "Testosterone production, primary Leydig cell culture", "format": "cell-based, Sprague-Dawley rat", "settings": "24 h; for hCG-stimulated testosterone production: hCG 0.01 IU/mL, vs hCG group", "in_short": "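Leydig cells came from five male rats aged 3–4 months. Decapsulated testes were digested for 15 min at 34°C in DMEM/F12-0.1% BSA with 0.5 mg/mL collagenase IA and 0.25 mg/mL soybean trypsin inhibitor. Filtered, purified on a Percoll gradient, cultured at 34°C, 5% CO2, and purity checked by 3β-HSD staining. Treated for 24 h with test compound ± hCG 0.01 IU/mL. Medium testosterone by 125I RIA; mean ± S.E.M.; ANOVA/SNK.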"}, "[5]": {"tested_on": "antral follicles", "assay": "Progesterone production, antral follicle culture", "format": "cell-based, Sprague-Dawley rat", "settings": "hCG 0.01 IU/mL, 6 h, vs hCG group", "in_short": "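Immature female rats (21–23 days) were primed with PMSG, 30 IU i.p. per rat. Follicles over 900 μm were isolated 48 h later into ice-cold saline and preincubated at 3 per well in DMEM/F12-0.1% BSA at 37°C. Treated for 6 h with test compound, alone or with hCG 0.01 IU/mL. Medium progesterone measured by 125I RIA (sensitivity 0.02 ng/mL). Mean ± S.E.M.; one-way ANOVA with SNK test.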"}, "[6]": {"biological_target": "T1, human CMKLR1", "assay": "Radioligand binding assay, huCMKLR1/HEK293"}, "[7]": {"biological_target": "T2, human GPR1 (Homo sapiens, UniProt P46091)", "T2 sequence (P46091 1-355)": "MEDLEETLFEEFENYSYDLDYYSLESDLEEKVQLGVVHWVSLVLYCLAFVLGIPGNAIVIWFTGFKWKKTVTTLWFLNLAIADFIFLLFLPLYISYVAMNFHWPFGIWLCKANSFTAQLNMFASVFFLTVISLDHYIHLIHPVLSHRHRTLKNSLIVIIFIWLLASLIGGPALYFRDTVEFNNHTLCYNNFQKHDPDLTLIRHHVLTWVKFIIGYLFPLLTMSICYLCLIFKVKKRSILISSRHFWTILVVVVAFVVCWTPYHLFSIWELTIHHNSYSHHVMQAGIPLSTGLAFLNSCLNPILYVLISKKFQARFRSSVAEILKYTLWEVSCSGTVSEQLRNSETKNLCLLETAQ", "assay": "Radioligand binding assay, huGPR1/HEK293", "in_short": "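Competition binding on intact huGPR1/HEK293 cells, with neuronostatin as the negative-control peptide. After incubation, cells were pelleted at 1000 × g for 10 min, washed three times, and counted in a γ-spectrophotometer.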"}, "[8]": {"biological_target": "T1, human CMKLR1", "assay": "Receptor internalization assay, huCMKLR1/HEK293", "format": "cell-based", "settings": "100 nM, 30 min at 37°C, confocal, four independent experiments"}, "[9]": {"tested_on": "human granulose cell", "settings": "human granulosa cells; cited from earlier work"}, "[10]": {"tested_on": "CMKLR1", "settings": "cited from earlier work"}, "[11]": {"tested_on": "GPR1", "settings": "cited from earlier work"}, "[12]": {"tested_on": "CCRL2", "settings": "cited from earlier work"}, "[13]": {"tested_on": "WT/HEK293 cells", "assay": "Internalization assay, wild-type HEK293", "format": "cell-based", "settings": "100 nM, 30 min at 37°C, confocal", "in_short": "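Cells were grown on 0.1% gelatin-coated coverslips and serum-starved for 4 h at 50–60% confluence. […] Fixed in 4% paraformaldehyde and permeabilised with 0.1% Triton X-100. Stained overnight at 4°C with rat anti-human CMKLR1 mAb, then Alexa-488 anti-rat for 2 h, with DAPI. Examined by confocal microscopy; four independent experiments.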"}, "[14]": {"tested_on": "WT/HEK293 cells", "assay": "Immunocytochemistry of C-FOS, WT/HEK293", "format": "cell-based", "settings": "100 nM, 30 min at 37°C", "in_short": "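Coverslips coated with 0.1% gelatin. […] Fixed in 4% paraformaldehyde for 30 min and permeabilised with 0.1% Triton X-100 for 10 min. Stained with rabbit anti-C-FOS overnight at 4°C, then Alexa-488 anti-rabbit for 1 h, with DAPI nuclear stain. Imaged by confocal microscopy.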"}, "[15]": {"tested_on": "WT/HEK293 cells", "assay": "C-FOS gene expression", "format": "cell-based", "settings": "30 nM, 30 min at 37°C, data not shown"}, "[16]": {"tested_on": "WT/L1.2 cells", "assay": "In vitro transwell chemotaxis assay, WT/L1.2", "format": "cell-based", "settings": "0.3, 1, 10, 100 nM, 4 h at 37°C", "in_short": "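Wild-type L1.2 cells were pretreated overnight with sodium butyrate. […] After 4 h migration at 37°C, cells in the lower chamber were stained with CellTiter Blue and read by fluorescence at 560/580 nm. Run in parallel with the CMKLR1-transfected line.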"}, "[17]": {"tested_on": "CMKLR1", "settings": "cited from earlier work", "remark": "listed apart in the source"}, "[18]": {"tested_on": "primary Leydig cells", "assay": "Steroidogenic enzyme gene expression, primary Leydig cells", "format": "cell-based, Sprague-Dawley rat", "settings": "beta-actin reference, 24 h", "in_short": "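Leydig cells from testes of five Sprague-Dawley males (3–4 months): collagenase IA digestion, 15 min at 34°C; 70 μm filtration; Percoll gradient (1.030–1.096 g/mL); culture at 34°C, 5% CO2; purity by 3β-HSD staining.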"}, "[19]": {"tested_on": "antral follicles", "assay": "Steroidogenic enzyme gene expression, antral follicles", "format": "cell-based, Sprague-Dawley rat", "settings": "large antral follicles, beta-actin reference, 6 h"}}, "note": "Where two headings read alike, the source gives them in different places. Ends that are not written are not given here."}
{"molecule": "C=C[C@@]1(C)CC(=O)[C@]2(O)[C@@]3(C)[C@@H](O)CCC(C)(C)[C@@H]3[C@H](O)[C@H](OC(C)=O)[C@@]2(C)O1", "note": "[forskolin, reference compound]", "values": [{"measurement": "increase in cAMP production", "setting": "[1]", "value": "more than 50 fold"}, {"measurement": "increase in cAMP production", "setting": "[2]; forskolin 10 μM", "value": "more than 50 fold"}]}
{"molecule": "AGEDPHSFYFPGQFA [huC-15]", "values": [{"measurement": "chemotaxis", "setting": "[3]; 1 nM", "value": "no chemotactic actions"}, {"measurement": "chemotaxis", "setting": "[3]; 10 nM", "value": "no chemotactic actions"}, {"measurement": "hCG-stimulated testosterone production", "setting": "[4]; 100 nM", "value": "no such kind of suppression"}]}
{"molecule": "C-20: 20 amino acid chemerin-derived peptide; used without species prefix for huC-20 or mC-20 (VQRAGEDPHSFYFPGQFAFS)", "values": [{"measurement": "lowest effective dose for chemotaxis", "setting": "[3]; of 0.3, 1, 10, 100 nM tested", "value": 1, "unit": "nM"}, {"measurement": "hCG-stimulated testosterone production", "setting": "[4]; 1 nM", "value": "not effective"}, {"measurement": "hCG-stimulated testosterone production", "setting": "[4]; 10 nM", "value": "not effective"}, {"measurement": "hCG-stimulated progesterone production", "setting": "[5]; 1 nM", "value": "not effective"}, {"measurement": "hCG-stimulated progesterone production", "setting": "[5]; 10 nM", "value": "not effective"}]}
{"molecule": "IAQAGEDPHGYFLPGQFAFS [mC-20]", "values": [{"measurement": "IC50", "setting": "[6]", "value": 2.5, "unit": "nM"}, {"measurement": "IC50", "setting": "[7]", "value": 5, "unit": "nM"}]}
{"molecule": "LRQFLQKSLAAAT [NTS]", "values": [{"measurement": "CMKLR1 internalization", "setting": "[8]", "value": "negative control"}, {"measurement": "chemotaxis", "setting": "[3]; 1 nM", "value": "no chemotactic actions"}, {"measurement": "chemotaxis", "setting": "[3]; 10 nM", "value": "no chemotactic actions"}]}
{"molecule": "VQRAGEDPHSFYFPGQFAFS [huC-20]", "values": [{"measurement": "IC50", "setting": "[6]", "value": 1.6, "unit": "nM"}, {"measurement": "IC50", "setting": "[7]", "value": 3.5, "unit": "nM"}]}
{"molecule": "chemerin: The active protein of 137 amino acids in human was named chemerin", "values": [{"measurement": "IGF-1-induced progesterone and estradiol secretion", "setting": "[9]", "value": "inhibited"}, {"measurement": "leukocyte chemotaxis", "setting": "[10]", "value": "promotes leukocyte chemotaxis"}, {"measurement": "receptor internalization", "setting": "[10]", "value": "triggers receptor internalization"}, {"measurement": "receptor internalization", "setting": "[11]", "value": "stimulates receptor internalization"}, {"measurement": "internalization and chemotaxis", "setting": "[12]", "value": "stimulates neither internalization nor chemotaxis"}]}
{"molecule": "huChemerin: Human recombinant chemerin purchased from R&D Systems", "values": [{"measurement": "IC50", "setting": "[7]; read-out: IC50 (displacement of iodochemerin), huGPR1/HEK293 cells, about 1,000,000 per tube, 2 nM iodochemerin, 16 h at 23°C", "value": 0.5, "unit": "nM"}, {"measurement": "internalization", "setting": "[13]", "value": "No internalization observed"}, {"measurement": "C-FOS protein expression", "setting": "[14]", "value": "No such stimulation"}, {"measurement": "C-FOS gene expression", "setting": "[15]", "value": "No such stimulation"}, {"measurement": "forskolin-stimulated cAMP production", "setting": "[2]; 10 nM peptide/protein + 10 μM forskolin cotreatment", "value": "no effect"}, {"measurement": "chemotactic response", "setting": "[16]", "value": "no chemotactic response"}]}
{"molecule": "B1", "values": [{"measurement": "affinity for CMKLR1", "setting": "[17]", "value": "very low affinity"}]}
{"molecule": "B2", "values": [{"measurement": "hCG-stimulated testosterone production", "setting": "[4]; 1 nM", "value": "suppressed"}, {"measurement": "hCG-stimulated testosterone production", "setting": "[4]; 10 nM", "value": "suppressed"}, {"measurement": "hCG-stimulated testosterone production", "setting": "[4]; 100 nM", "value": "suppressed"}, {"measurement": "basal testosterone production", "setting": "[4]; no hCG, 1, 10, 100 nM", "value": "No effect was observed"}, {"measurement": "17β-HSD gene expression", "setting": "[18]", "value": "not affected"}, {"measurement": "StAR gene expression", "setting": "[18]", "value": "not affected"}, {"measurement": "p450scc gene expression", "setting": "[18]", "value": "not affected"}, {"measurement": "3β-HSD gene expression", "setting": "[18]; with hCG", "value": "suppression of 3β-HSD gene expression"}, {"measurement": "hCG-stimulated progesterone production", "setting": "[5]; 10 nM", "value": "effective"}, {"measurement": "hCG-stimulated progesterone production", "setting": "[5]; 100 nM", "value": "effective"}, {"measurement": "17β-HSD gene expression", "setting": "[19]", "value": "not affected"}, {"measurement": "StAR gene expression", "setting": "[19]", "value": "not affected"}, {"measurement": "p450scc gene expression", "setting": "[19]", "value": "not affected"}, {"measurement": "3β-HSD gene expression", "setting": "[19]; with hCG", "value": "suppression of 3β-HSD gene expression"}]}
